This note sets out measurements from ChEMBL document CHEMBL1275259, “In vitro antituberculosis activities of ACH-702, a novel isothiazoloquinolone, against quinolone-susceptible and quinolone-resistant isolates” (Antimicrob Agents Chemother, 2010).

≈ marks a conversion by molar mass, not a printed value.

The target in one test is DNA gyrase subunit A (Mycobacterium tuberculosis, UniProt P9WG47). Description: Inhibition of DNA supercoiling activity of wild type Mycobacterium tuberculosis DNA gyrase A. The essentials: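 Gyrase reconstituted from wild-type GyrA plus wild-type GyrB at a 2:3 molar ratio. Supercoiling assay follows ATP-dependent conversion of relaxed pBR322 DNA to the supercoiled form. Supercoiled product quantified by ethidium bromide fluorescence after agarose gel electrophoresis.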
DNA gyrase subunit A, sequence (P9WG47 whole entry): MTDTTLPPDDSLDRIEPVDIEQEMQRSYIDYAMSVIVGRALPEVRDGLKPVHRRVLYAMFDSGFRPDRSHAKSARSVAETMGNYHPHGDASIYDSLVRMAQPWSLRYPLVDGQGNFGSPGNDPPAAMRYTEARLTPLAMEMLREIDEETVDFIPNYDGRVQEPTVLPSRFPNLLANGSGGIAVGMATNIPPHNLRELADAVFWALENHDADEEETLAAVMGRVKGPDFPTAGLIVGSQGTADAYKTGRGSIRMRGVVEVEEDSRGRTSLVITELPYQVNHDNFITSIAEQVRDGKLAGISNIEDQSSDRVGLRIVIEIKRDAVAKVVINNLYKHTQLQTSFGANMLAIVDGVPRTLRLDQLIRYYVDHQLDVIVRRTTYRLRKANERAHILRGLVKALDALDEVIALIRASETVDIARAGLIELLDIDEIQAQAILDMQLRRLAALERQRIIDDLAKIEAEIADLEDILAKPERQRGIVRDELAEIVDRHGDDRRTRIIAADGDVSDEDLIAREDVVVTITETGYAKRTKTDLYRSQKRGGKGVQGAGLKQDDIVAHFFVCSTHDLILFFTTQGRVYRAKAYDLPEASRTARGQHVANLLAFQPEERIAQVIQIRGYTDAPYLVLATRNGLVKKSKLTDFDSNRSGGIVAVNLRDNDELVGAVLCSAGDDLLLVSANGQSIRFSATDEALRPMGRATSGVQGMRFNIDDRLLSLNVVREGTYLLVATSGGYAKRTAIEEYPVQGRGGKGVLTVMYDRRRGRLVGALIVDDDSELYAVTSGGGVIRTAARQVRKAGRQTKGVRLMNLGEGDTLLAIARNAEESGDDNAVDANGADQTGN

For test [1], the system named is Mycobacterium tuberculosis. Kind of test: Antimicrobial activity against pansusceptible Mycobacterium tuberculosis isolate 14. Type of test: functional. The essentials: (§1)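 Broth microdilution MIC in modified 7H10 broth (pH 6.6). Drugs dissolved in DMSO at 1 mg/ml, then serially diluted. Isolates grown 5 to 10 days at 37°C on a rotary shaker, diluted to 100 Klett units and frozen. Final inoculum about 6 × 10^4 CFU/ml (range 1.2 × 10^4 to 2.6 × 10^5). Duplicate wells, sealed, read after about 21 days at 37°C in ambient air.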

The subject of test [2] is Mycobacterium tuberculosis. Kind of test: Antimicrobial activity against pansusceptible Mycobacterium tuberculosis isolate 7. Type of test: functional. The essentials: as §1
Test [3] relates to Mycobacterium tuberculosis. Kind of test: Antimicrobial activity against pansusceptible Mycobacterium tuberculosis isolate 5. The test is classed as functional. The essentials: as §1
For test [4], the system named is Mycobacterium tuberculosis. Description: Antimicrobial activity against pansusceptible Mycobacterium tuberculosis isolate 2. The test is classed as functional. The essentials: as §1
Test [5] deals with Mycobacterium tuberculosis. Kind of test: Antimicrobial activity against pansusceptible Mycobacterium tuberculosis isolate 1. Type of test: functional. In a few lines:
as §1

In test [6] the test system is Mycobacterium tuberculosis. Kind of test: Antimicrobial activity against pansusceptible Mycobacterium tuberculosis isolate 6. Type of test: functional. The essentials: as §1
Test [7] has as its system Mycobacterium tuberculosis. Description: Antimicrobial activity against Mycobacterium tuberculosis isolate 13 isolated from Beijing. The test is classed as functional. The essentials:
as §1

The test system of test [8] is Mycobacterium tuberculosis. Kind of test: Antimicrobial activity against pansusceptible Mycobacterium tuberculosis isolate 4. The test is classed as functional. In a few lines: as §1
The subject of test [9] is Mycobacterium tuberculosis. Kind of test: Antimicrobial activity against pansusceptible Mycobacterium tuberculosis isolate 3. Type of test: functional. The essentials: as §1

`C[C@H]1COc2c(N3CCN(C)CC3)c(F)cc3c(=O)c(C(=O)O)cn1c23` [LEVOFLOXACIN] had an IC50 at DNA gyrase subunit A of 52 µM.
For the compound `CO[C@H]1/C=C/O[C@@]2(C)Oc3c(C)c(O)c4c(O)c(c(/C=N/N5CCN(C)CC5)c(O)c4c3C2=O)NC(=O)/C(C)=C\C=C\[C@H](C)[C@H](O)[C@@H](C)[C@@H](O)[C@@H](C)[C@H](OC(C)=O)[C@@H]1C` [RIFAMPIN], the MIC in test [1] is 0.002 µg/mL (≈ 0.00243 µM); in [2], 0.004 µg/mL (≈ 0.00486 µM); in [3] it was 0.015 µg/mL (≈ 0.0182 µM); in test [4], ≤ 0.001 µg/mL; in [5], 0.004 µg/mL (≈ 0.00486 µM); in [6], 0.008 µg/mL (≈ 0.00972 µM). Also, the MIC in test [7] is 0.002 µg/mL (≈ 0.00243 µM); in [8], 0.008 µg/mL (≈ 0.00972 µM); in test [9] it was 0.004 µg/mL (≈ 0.00486 µM).
For `NNC(=O)c1ccncc1` [ISONIAZID], the minimum inhibitory concentration (MIC) was 0.06 µg/mL (≈ 0.438 µM) in [1]; 0.06 µg/mL (≈ 0.438 µM) in test [2]; 0.125 µg/mL (≈ 0.911 µM) in [3]; 0.06 µg/mL (≈ 0.438 µM) in test [4]; 0.03 µg/mL (≈ 0.219 µM) in test [5]; 0.06 µg/mL (≈ 0.438 µM) in test [6]. The MIC was 0.125 µg/mL (≈ 0.911 µM) in test [7], 0.06 µg/mL (≈ 0.438 µM) in test [8] and 0.06 µg/mL (≈ 0.438 µM) in test [9].
For `COc1c(N2CC[C@@H](C(C)(C)N)C2)c(F)cc2c(=O)c3c(=O)[nH]sc3n(C3CC3)c12`, the MIC in test [1] came to 0.06 µg/mL (≈ 0.139 µM); in test [2], 0.06 µg/mL (≈ 0.139 µM); in test [3], 0.06 µg/mL (≈ 0.139 µM); in test [4] it was 0.03 µg/mL (≈ 0.0694 µM); in test [5] it was 0.06 µg/mL (≈ 0.139 µM); in [6], 0.03 µg/mL (≈ 0.0694 µM). Moreover, the minimum inhibitory concentration (MIC) in test [7], in [8] and in test [9] was 0.06 µg/mL (≈ 0.139 µM) throughout. On DNA gyrase subunit A, this compound returned an IC50 of 2.9 µM.
Turning to `COc1c(N2C[C@@H]3CCCN[C@@H]3C2)c(F)cc2c(=O)c(C(=O)O)cn(C3CC3)c12` [MOXIFLOXACIN], the minimum inhibitory concentration (MIC) in test [1] came out at 0.03 µg/mL (≈ 0.0747 µM); in test [2], 0.06 µg/mL (≈ 0.149 µM); in test [3] it was 0.06 µg/mL (≈ 0.149 µM); in test [4], 0.03 µg/mL (≈ 0.0747 µM); in test [5] it was 0.03 µg/mL (≈ 0.0747 µM); in test [6] it was 0.03 µg/mL (≈ 0.0747 µM). Moreover, the MIC in test [7] was found to be 0.03 µg/mL (≈ 0.0747 µM); in test [8] it was 0.06 µg/mL (≈ 0.149 µM); in test [9], 0.03 µg/mL (≈ 0.0747 µM).
As to `COc1c(N2CCNC(C)C2)c(F)cc2c(=O)c(C(=O)O)cn(C3CC3)c12` (centres undefined) [GATIFLOXACIN], at DNA gyrase subunit A, the midpoint of inhibition, the IC50, lay at 9.4 µM. This lies in the single-digit micromolar range.
